miR-122 sensor: blocks miR-122 activity in Huh7 sensor cells. Huh7 miR-122 Renilla luciferase sensor, 48 h; neutral wells = 0, positive control = 100. 340,000 compounds, 0.3% hits. activation (reporter increase), % at 12.5 µM;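 active = mean replicate activation score at least 90 and every replicate individually at or above 90; inconclusive = only one of the two criteria met; inactive = neither criterion met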;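 also: higher luciferase means less miR-122 activity so hits act as miR-122 inhibitors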
INS-1E GSIS act: GLuc luminescence reporter in INS-1E cells, primary screen for activators of glucose-dependent secretion of insulin. INS-1E GLuc reporter insulin secretion, 2-3 h. AID 743287. activation, % at 16.6 µM. 370,000 compounds, 0.61% hits;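 active = lowest replicate activation of at least 40%, so every replicate reaches that level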;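 also: 0% = median of neutral control wells and 100% = median of IBMX positive control wells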
HIV Env fusion: inhibitors of HIV Env-mediated cell fusion | HeLa-JRFL Env/CEM21 cell fusion, luciferase | inhibition, % at 12.3 µM | 360,000 compounds, 1.1% hits | AID 651610;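 active = mean replicate inhibition score of at least 50 and every replicate individually at or above 50; inconclusive = only one of the two criteria met; inactive = mean below 50 and not all replicates reaching 50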;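 also: 0% = plate neutral controls and 100% = maraviroc near 300 nM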
CFTR F508del cor: correctors of CFTR F508del function in bronchial epithelial cells; CFBE cells, YFP halide quenching; stimulated with forskolin plus potentiator P3; % fluorescence drop versus neutral controls; activity (quench increase), % at 7.58 µM; 350,000 compounds, 0.36% hits; AID 720511;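 active = mean added fluorescence quench of at least 8% versus neutral control, with both replicates also reaching 8%; inconclusive = only one of the mean or replicate conditions met; inactive = mean below 8% and not both replicates reaching 8%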;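 also: cells transiently co-express mutant CFTR-F508del with the halide-sensitive YFP; corrector assay measuring rescue of mutant channel to the surface after 24 h compound exposure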
rRNA inh HTS: selective bacterial rRNA inhibition in E. coli. GFP signal change (wild-type ribosome), % (no concentration beside the values). E. coli WT GFP vs humanized-ribosome RFP mutants, fluorescence, 24 h; hits give low values; DMSO median 0, no signal -100. 350,000 compounds, 1.6% hits;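 active = significant combined selectivity score with lowered wild-type GFP, culture density cut under 30%, mutant RFP and density less affected; inactive = any of these conditions unmet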
Cneo AK release: causes C. neoformans cell lysis; adenylate kinase release luminescence, 4 h; normalised: neutral wells 0, clomiphene wells 100; lysis activity, % at 15 µM; 360,000 compounds, 0.2% hits;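 active = mean lysis activity across replicates of at least 80%, whatever share of replicates individually reach that level; inactive = mean lysis activity below 80%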
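Schedule: static 4 h at 37 °C with compound, 1 h detection; system: C. neoformans cells; benchmarks: Clomiphene as positive control; buffer or medium: fresh YPD medium; measure: luminescence rise reflecting yeast cell lysis; measured by: luminescent adenylate kinase detection reagent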
AID977621: wild-type E. coli growth inhibition versus H69 humanized strain – H69 mutant RFP, wild-type GFP, cherry-pick, dose response; 1,900 tested, under 10 active; activity change, negative = inhibition at 50 µM; fluorescence, 24 h; shares compounds with rRNA inh HTS;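 active = Wild-type ribosome reporter drop at least double the humanized mutant ribosome reporter drop, growth loss under a set limit; inconclusive = no clear call, values can overlap the other calls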;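 also: wild-type GFP and H69 mutant RFP strains grown together 50/50 in each well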
AID977628: E. coli growth inhibition, wild-type GFP versus h24 humanized RFP strain, dose response, h24 mutant RFP vs wild-type GFP, cherry-pick | E. coli WT GFP strain growth, fluorescence, 24 h | 1,900 tested, under 10 active | activity change, negative = inhibition at 50 µM | shares compounds with rRNA inh HTS | AID 977628;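 active = compound lowering the normal-ribosome reporter at least twice as much as the humanized-ribosome reporter, growth loss under a set limit; inconclusive = no clear call, values can overlap the other calls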;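 also: wild-type GFP and h24 humanized RFP strains co-cultured 1 to 1 per well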
* marks the source's active call; other numbers are inactive results; ? = inconclusive; . = not tested or not shown; ! = a repeat was not active; [ ] = remark or other dose. This is a sample that favours compounds with a hit; in the whole collection about 3.1% have one here.

SMILES	miR-122 sensor	INS-1E GSIS act	HIV Env fusion	CFTR F508del cor	rRNA inh HTS	Cneo AK release	AID977621	AID977628
C[C@@H]1CN([C@@H](C)CO)S(=O)(=O)c2ccc(C3=CCCCC3)cc2O[C@@H]1CN(C)C(=O)C1CCOCC1	-23[16.7 µM]	-4	12[16.7 µM]	1	0	-5	.	.
O=C(N/N=C/c1cc(O)ccc1Br)c1cccnc1	.	5	8	5	-34	0	.	.
C[C@H](CO)N1C[C@H](C)[C@@H](CN(C)C(=O)c2ccccc2)OCCCC[C@H](C)Oc2ccc(NC(=O)Nc3ccc(C(F)(F)F)cc3)cc2C1=O	10[16.7 µM]	11	-27[16.7 µM]	-2	2	-1	.	.
Cc1cc(NC(=O)c2cccc(Oc3ccccc3)c2)n[nH]1	.	-24	-41	0	-22*	.	.	?
O=C(NCc1nc2ccccc2[nH]1)c1ccc(S(=O)(=O)N2CCCC2)cc1	6	-9	5	3	-29*	4	-19	.
Cc1ccc(-c2cnc3c(c2)C(=O)N([C@@H](C)CO)C[C@@H](C)[C@@H](CN(C)C(=O)c2cccnc2)O3)cc1	-7[16.7 µM]	11	-18[16.7 µM]	-1	0	-1	.	.
O=C(O)C[C@@H]1C=C[C@H](NC(=O)Nc2ccccc2)[C@@H](CO)O1	.	11	-4[16.7 µM]	-1	3	-2	.	.
C[C@H](CO)N1C[C@H](C)[C@@H](CN(C)C(=O)c2cnccn2)Oc2ncc(C#CCN(C)C)cc2C1=O	-6[16.7 µM]	13	.	-3	7	-4	.	.
O=C(O)C1(Nc2ccc([N+](=O)[O-])cc2[N+](=O)[O-])CCCC1	.	-27	-2	-4	-16*	.	-17	-9.4
O=C(O)[C@@H]1[C@@H](CO)[C@@H]2Cn3c(ccc(-c4cncnc4)c3=O)[C@@H]2N1C(=O)C1CCC1	-4[16.7 µM]	7	.	-1	1	-3	.	.
C[C@H]1CCCCO[C@H](CN(C)C(=O)CCCN(C)C)[C@@H](C)CN([C@@H](C)CO)C(=O)c2cc(NC(=O)Nc3cccc4ccccc34)ccc2O1	-10[16.7 µM]	-6	-12[16.7 µM]	0	0	7	?	11
O=C(NC(=S)Nc1ccc(CN2CCOCC2)cc1)c1ccc(-c2cccc(Cl)c2)o1	.	-1	15	3	-9	.	.	.
CC(=NNc1ccc2ccccc2n1)c1ccccc1O	.	3	18	3	-13	.	.	.
O=c1c(-c2ccccc2)c(O)c2c(n1-c1ccccc1)CCCC2	.	10	.	.	.	.	.	.
O=[N+]([O-])c1ccc2nc(NCCCO)nc(-c3ccccc3)c2c1	.	22	.	.	.	.	.	.
CCc1cc2c(nc1CC)CCCN2Cc1ccc(Br)cc1	.	.	17	3	-26*	.	-3.3	.
O=C(Nc1ccc(Cl)c(Cl)c1)N[C@H]1CC[C@@H](CCn2cc(C3CCCCC3)nn2)O[C@@H]1CO	.	-42	20[16.7 µM]	2	-44*	-3	.	?
Cc1ccc(Cc2c(-c3cccc(Br)c3)nc3ccc(C)cn23)cc1	.	22	?	3	-27*	.	0.33	-9
COc1ccc(-c2ccc3n(c2=O)C[C@@H]2[C@@H](CO)[C@H](C(=O)N4CCN(C)CC4)N[C@H]32)cc1	-5[16.7 µM]	1	.	-1	2	-1	.	.
CN(C)CC(=O)N[C@@H]1CC[C@@H](CCNC(=O)Nc2ccc(Cl)cc2)O[C@H]1CO	.	1	6[16.7 µM]	0	-28*	-2	.	?
C[C@@H]1CN([C@@H](C)CO)C(=O)c2cc(-c3ccncc3)cnc2O[C@H]1CN(C)C(=O)Cc1cccnc1	-5[16.7 µM]	9	10[16.7 µM]	-2	4	0	.	.
COc1ccc(-c2ccc([C@@H]3[C@@H](CO)N4C(=O)CN(Cc5ccc(F)cc5)C[C@@H]34)cc2)cc1	.	-3	.	0	3	.	.	.
Cc1ccc(S(=O)(=O)N2CC(O)CC2C(=O)NCc2ccc3c(c2)OCO3)cc1 (centres undefined)	-2	22	-29	1	8	2	.	.
CCOC(=O)Cc1nnc(NC(=O)CSc2nc3ccccc3[nH]2)s1	.	12	-49	-1	-17*	.	.	-16
CCN(CC)CC(=O)Nc1sc2c(c1C(=O)c1ccccc1OC)CCC2	.	-3	8	-3	-22*	.	3	-9.9
SMILES	miR-122 sensor	INS-1E GSIS act	HIV Env fusion	CFTR F508del cor	rRNA inh HTS	Cneo AK release	AID977621	AID977628
COC(=O)c1ccsc1NC(=O)c1cccc(OC)c1	.	-1	-2	-5	-27*	.	4.4	-4.4
CCc1ccc(S(=O)(=O)N/N=C\c2cn(CC(N)=O)c3ccccc23)cc1	.	2	-3	-2	0	-2	.	.
COc1ccc(-c2csc(C)n2)cc1Br	-2	7	6	1	-29*	4	-17	-13
CCC(=O)N[C@@H]1CC[C@@H](CC(=O)OC)O[C@H]1CO	-3[16.7 µM]	-11	-13[16.7 µM]	-3	3	-5	.	.
C[C@@H]1CN([C@@H](C)CO)C(=O)Cc2cc(NC(=O)c3ccncc3)ccc2O[C@H]1CN(C)Cc1ccc2c(c1)OCO2	-9[16.7 µM]	13	-19[16.7 µM]	-1	-2	-1	.	.
COC(=O)CN1C(=S)N(c2ccc(F)cc2)C(=O)C1CC(=O)Nc1ccc(F)cc1 (centres undefined)	8	-30	5	-1	-24*	7	6.4	-0.9
COc1cc(C2CC(=O)Oc3cc(C)cc(C)c32)cc(OC)c1OC (centres undefined)	-2	-10	18	-1	-22*	2	.	-11
Cc1ccc(NC(=O)c2c(C)noc2-c2snnc2C)cc1	.	.	-6	1	-22*	.	.	?
O=[N+]([O-])c1ccc2c(c1)S(=O)c1ccccc1-2 (centres undefined)	-1	6	-4	-1	-23*	0	-25	-14
C[C@@H]1CN([C@H](C)CO)C(=O)Cc2cc(NC(=O)Cn3cnnn3)ccc2O[C@H]1CN(C)Cc1ccc(C(=O)O)cc1	-9[16.7 µM]	-2	2[16.7 µM]	-2	2	1	.	.
O=C(c1cccc2ccccc12)C1CCCN(C(=O)CCc2cnccn2)C1 (centres undefined)	-2	23	17	3	-21*	-1	-11	-12
COc1ccc(C2c3c(oc4ccccc4c3=O)C(=O)N2Cc2ccncc2)cc1OC (centres undefined)	.	.	-21	.	.	.	.	.
C[C@@H]1CCCCO[C@H](CN(C)Cc2ccccc2)[C@@H](C)CN([C@H](C)CO)C(=O)c2cc(NC(=O)C3CCCCC3)ccc2O1	-6[16.7 µM]	-8	0[16.7 µM]	1	10	1	.	.
O=C(O)C[C@@H]1CC[C@H](NC(=O)Nc2cc(F)ccc2F)[C@@H](CO)O1	.	-7	15[16.7 µM]	0	2	1	.	.
C[C@@H]1CCCCO[C@@H](CN(C)C(=O)Nc2ccccc2)[C@H](C)CN([C@H](C)CO)C(=O)c2cc(N(C)C)ccc2O1	-4[16.7 µM]	-10	-23[16.7 µM]	2	-4	.	.	.
Cc1onc(-c2ccccc2)c1CNS(=O)(=O)c1ccccc1	.	.	15	0	-28	2	.	.
C[C@@H]1CN([C@@H](C)CO)C(=O)c2cc(NC(=O)Nc3cccc4ccccc34)ccc2O[C@@H](C)CCCCO[C@@H]1CN(C)C	-5[16.7 µM]	25	2[16.7 µM]	-2	-5	.	-2	?
CN(C)C(=O)c1cccc(-c2ccc(C3[C@H]4CNC[C@@H]3N4S(=O)(=O)c3ccccc3F)cc2)c1 (some centres undefined)	.	-14	.	-3	-22*!	.	-8	?
